Data: ChEMBL document CHEMBL1128398, “Structure-activity relationship of alpha-galactosylceramides against B16-bearing mice” (1995)

What was measured:
B16 [1] = assay: Tumor Growth Inhibitory effect (TGIR) on mice subcutaneously inoculated with B16 cells (compound alone (single)); format: functional, Mus musculus; set-up: concentration or dose not given beside the values
Summary of the method: (§1)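 Groups of six female BDF1 mice received B16 melanoma (1 × 10^6 cells/mouse) s.c. on day 0. AGL analogues were given i.v. at 100 μg/kg on days 1, 5 and 9, and MMC at 5 mg/kg i.p. on day 1; controls were untreated. Tumor volume (length × width × height/2, by callipers) was read on days 8, 12, 16 and 20. TGIR = [1 − mean test volume/mean control volume] × 100, and the maximum value is reported.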

Mus musculus [2] = organism: Mus musculus; assay: Lymphocyte Proliferation Stimulatory effect on Allogenic MLR at 0.1 ng/mL and measured for [3H]TdR (tritium-thymidine) uptake (percent of control); format: functional
Summary of the method: (§2)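 Responders were BALB/c spleen cells and stimulators were C57BL/6 spleen cells pretreated with MMC (50 μg/mL, 30 min). Both were plated at 1 × 10^5 cells in 10% FCS RPMI 1640, with compounds added at plating. Culture was at 37 °C in 5% CO2 for 2–3 days, then a 6 h [3H]TdR pulse with scintillation counting. Run in triplicate.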

B16 [3] = assay: Tumor Growth Inhibitory effect (TGIR) on mice subcutaneously inoculated with B16 cells (chemotherapeutic agent, mitomycin C (MMC)); format: functional, Mus musculus; set-up: concentration or dose not given beside the values; summary of the method: as §1
Homo sapiens [4] = organism: Homo sapiens; assay: Lymphocyte Proliferation Stimulatory effect on human peripheral blood at 100 ng/mL and measured for [3H]TdR (tritium-thymidine) uptake (percent of control); format: functional
Summary of the method: (§3)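 Mononuclear cells were isolated from human peripheral blood or umbilical cord blood and plated at 1 × 10^5 cells/well in RPMI 1640 with 10% autologous plasma, with compound. After 4 days of incubation, a 6 h [3H]TdR pulse was given and uptake was counted by scintillation. Run in triplicate.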

Mus musculus [5] = organism: Mus musculus; assay: Lymphocyte Proliferation Stimulatory effect was tested on mouse spleen cells and evaluated for at 6 h [3H]TdR (tritium-thymidine) pulse and uptake into cells at 100 ng/mL; format: functional
Summary of the method: (§4)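 BALB/c spleen cells (2 × 10^5 cells/well, no stimulator cells) were cultured in 10% FCS RPMI 1640 with compound at 37 °C in 5% CO2 for 2–3 days. A 6 h [3H]TdR pulse followed, and uptake was counted by liquid scintillation. Run in triplicate.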

B16 [6] = assay: Tumor Growth Inhibitory effect (TGIR) on mice subcutaneously inoculated with B16 cells (compound plus MMC); format: functional, Mus musculus; set-up: concentration or dose not given beside the values; summary of the method: as §1
Homo sapiens [7] = organism: Homo sapiens; assay: Lymphocyte Proliferation Stimulatory effect on human umbilical cord blood at 1 ng/mL and measured for [3H]TdR (tritium-thymidine) uptake (percent of control); format: functional; summary of the method: as §3
Mus musculus [8] = assay: Compound is administered at days 6, 10, and 14.Tumor volume of each mouse is measured on days 8, 12, 16 and 20(chemotherapeutic agent, mitomycin C (MMC)); format: functional
Mus musculus [9] = organism: Mus musculus; assay: Lymphocyte Proliferation Stimulatory effect on Allogenic MLR at 1 ng/mL and measured for [3H]TdR (tritium-thymidine) uptake (percent of control); format: functional; summary of the method: as §2
Homo sapiens [10] = organism: Homo sapiens; assay: Lymphocyte Proliferation Stimulatory effect on human peripheral blood at 10 ng/mL and measured for [3H]TdR (tritium-thymidine) uptake (percent of control); format: functional; summary of the method: as §3
Mus musculus [11] = organism: Mus musculus; assay: Lymphocyte Proliferation Stimulatory effect on Allogenic MLR at 10 ng/mL and measured for [3H]TdR (tritium-thymidine) uptake (percent of control); format: functional; summary of the method: as §2
Mus musculus [12] = assay: Compound is administered at days 6, 10, and 14.Tumor volume of each mouse is measured on days 8, 12, 16 and 20(compound plus MMC); format: functional
Homo sapiens [13] = organism: Homo sapiens; assay: Lymphocyte Proliferation Stimulatory effect on human umbilical cord blood at 10 ng/mL and measured for [3H]TdR (tritium-thymidine) uptake (percent of control); format: functional; summary of the method: as §3
Homo sapiens [14] = organism: Homo sapiens; assay: Lymphocyte Proliferation Stimulatory effect on human peripheral blood at 1 ng/mL and measured for [3H]TdR (tritium-thymidine) uptake (percent of control); format: functional; summary of the method: as §3
Homo sapiens [15] = organism: Homo sapiens; assay: Lymphocyte Proliferation Stimulatory effect on human umbilical cord blood at 100 ng/mL and measured for [3H]TdR (tritium-thymidine) uptake (percent of control); format: functional; summary of the method: as §3
Mus musculus [16] = assay: Compound is administered at days 6, 10, and 14.Tumor volume of each mouse is measured on days 8, 12, 16 and 20(compound alone (single)); format: functional
Mus musculus [17] = organism: Mus musculus; assay: Lymphocyte Proliferation Stimulatory effect was tested on mouse spleen cells and evaluated for at 6 h [3H]TdR (tritium-thymidine) pulse and uptake into cells at 1 ng/mL; format: functional; summary of the method: as §4
Mus musculus [18] = organism: Mus musculus; assay: Lymphocyte Proliferation Stimulatory effect was tested on mouse spleen cells and evaluated for at 6 h [3H]TdR (tritium-thymidine) pulse and uptake into cells at 10 ng/mL; format: functional; summary of the method: as §4
Mus musculus [19] = organism: Mus musculus; assay: Lymphocyte Proliferation Stimulatory effect on Allogenic MLR at 100 ng/mL and measured for [3H]-TdR (tritium-thymidine) uptake (percent of control); format: functional; summary of the method: as §2
Mus musculus [20] = organism: Mus musculus; assay: Lymphocyte Proliferation Stimulatory effect on Allogenic MLR at 1 ng/tritium-thymidine) uptake (percent of control); format: functional; summary of the method: as §2

In the case of CCCCCCCCCCCCCCCCCCCCCCCC[C@@H](O)C(=O)N[C@@H](CO[C@H]1O[C@@H](CO)[C@H](O)[C@H](O)[C@@H]1O)[C@H](O)[C@H](O)CCCCCCCCCCCCCC, the Control (B16 [1]) is reported as 92.8%, the Control (Mus musculus [2]) is reported as 118% and the “Tumor growth inhibition ratio (max TGIR)” value (B16 [3]) is reported as 87.3%. For the same compound, the Control (Homo sapiens [4]) was 470%, the Control (Mus musculus [5]) was 620% and the Control (B16 [6]) was 97.7%. It also gave a Control (Homo sapiens [7]) of 382%, a Control (Mus musculus [8]) of 67.6% and a Control (Mus musculus [9]) of 180%. The Control (Homo sapiens [10]) was 352%, the Control (Mus musculus [11]) was 250% and the Control (Mus musculus [12]) was 85%. For the same compound, the Control (Homo sapiens [13]) was 582%, the Control (Homo sapiens [14]) was 332% and the Control (Homo sapiens [15]) was 586%. It also gave a Control (Mus musculus [16]) of 69.8%, a Control (Mus musculus [17]) of 203% and a Control (Mus musculus [18]) of 437%. The Control (Mus musculus [19]) was 280%.

In the case of CCCCCCCCCCCCCCCCCCCCCCCCCC(=O)N[C@@H](CO[C@H]1O[C@H](CO)[C@H](O)[C@H](O)[C@H]1O)[C@H](O)[C@H](O)CCCCCCCCCCCCCC [RGI-7000], the Control (B16 [1]) is reported as 53.8%, the Control (Mus musculus [2]) is reported as 125% and the “Tumor growth inhibition ratio (max TGIR)” value (B16 [3]) is reported as 67.6%. It also gave a Control (Homo sapiens [4]) of 590%, a Control (B16 [6]) of 86.7% and a Control (Homo sapiens [7]) of 398%. For the same compound, the Control (Homo sapiens [10]) was 389%, the Control (Mus musculus [11]) was 251% and the Control (Mus musculus [20]) was 200%. The Control (Homo sapiens [13]) was 663%, the Control (Homo sapiens [14]) was 356% and the Control (Homo sapiens [15]) was 581%. For the same compound, the Control (Mus musculus [19]) was 283%.
